Measured values published in PMC8346222 (Science Advances, 2021).
In brackets after ≈: the same amount, converted by molar mass.

Tests used:
Experiment in all cases: Minimum inhibitory concentration, broth microdilution
Assay type in all cases: cell-based
[1] = test system: Escherichia coli ATCC 2452; settings: ATCC2452, read-out: Minimum inhibitory concentration
Procedure, shortened: (§1)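 Broth microdilution per CLSI: test agents serially diluted across plates. Inoculum set to 0.5 McFarland, diluted in cation-adjusted Mueller Hinton broth to ~5 × 10^5 CFU/ml, then incubated aerobically at 37°C for 16 to 18 h. Gentamicin and imipenem were run as control antibiotics.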

[2] = test system: Klebsiella pneumoniae NR-41920; settings: NR41920, read-out: Minimum inhibitory concentration
Procedure, shortened: as §1

[3] = test system: Escherichia coli ATCC 2469; settings: ATCC2469, read-out: Minimum inhibitory concentration
Procedure, shortened: as §1

[4] = test system: Pseudomonas aeruginosa NR-50573; settings: NR50573, read-out: Minimum inhibitory concentration
Procedure, shortened: as §1

CNC(C)C1CCC(N)C(OC2C(N)CC(N)C(OC3OCC(C)(O)C(NC)C3O)C2O)O1 (centres unmarked) [Gentamicin]
MIC [1]: > 64 µg/mL
MIC [2]: 64 µg/mL (≈ 134 µM)
MIC [3]: > 64 µg/mL
MIC [4]: 1 µg/mL (≈ 2.09 µM)

C[C@@H](O)[C@H]1C(=O)N2C(C(=O)O)=C(SCCN=CN)C[C@H]12 [Imipenem]
MIC [1]: 16 µg/mL (≈ 53.4 µM)
MIC [2]: 8 µg/mL (≈ 26.7 µM)
MIC [3]: 16 µg/mL (≈ 53.4 µM)
MIC [4]: 1 µg/mL (≈ 3.34 µM)
